Laboratory results published in ChEMBL document CHEMBL5104215, “Synthesis of full-length homodimer αD-VxXXB that targets human α7 nicotinic acetylcholine receptors” (RSC Med Chem, 2022).
Activity calls are given as the source filed them. The calls are words filed in the database; no cut-off is given here. Positions of bridges follow the written chain, without caps; N, C: chain ends. Non-standard residues stand in square brackets, D forms with d. Residues, ends and D or L forms follow the SMILES beside them. Chains are numbered I, II in the order given. Nle = CCCC[C@H](N)C(=O)O

Tests used:
[1] = target: Acetylcholine-binding protein (Lymnaea stagnalis, UniProt P58154); assay: Displacement of [3H]-epibatidine from recombinant Lymnaea stagnalis Acetylcholine-binding protein by radioligand binding assay
Chain of Acetylcholine-binding protein (P58154 whole entry): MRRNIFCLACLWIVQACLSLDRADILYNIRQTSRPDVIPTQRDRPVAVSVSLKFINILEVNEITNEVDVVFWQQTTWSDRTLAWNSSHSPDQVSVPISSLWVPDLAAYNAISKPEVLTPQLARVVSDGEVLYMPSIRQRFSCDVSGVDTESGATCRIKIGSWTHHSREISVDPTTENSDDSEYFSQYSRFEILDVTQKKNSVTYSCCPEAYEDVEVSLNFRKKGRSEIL
In short: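 Competition binding: peptide concentration series against [3H]-epibatidine bound to recombinantly expressed Ls-AChBP; IC50 taken from concentration–response curves of displacement. Values are means ± SEM of triplicates from three independent experiments.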

[2] = target: T1, Neuronal acetylcholine receptor subunit alpha-7 (Homo sapiens, UniProt P36544); assay: Negative allosteric modulation activity at alpha7 nAChR in human SH-SY5Y cells assessed as fold change in inhibition of choline induced intracellular calcium by FLIPR assay relative to CTD(21-50); format: cell-based; settings: filed as negative allosteric modulator
T1 sequence (P36544 whole entry): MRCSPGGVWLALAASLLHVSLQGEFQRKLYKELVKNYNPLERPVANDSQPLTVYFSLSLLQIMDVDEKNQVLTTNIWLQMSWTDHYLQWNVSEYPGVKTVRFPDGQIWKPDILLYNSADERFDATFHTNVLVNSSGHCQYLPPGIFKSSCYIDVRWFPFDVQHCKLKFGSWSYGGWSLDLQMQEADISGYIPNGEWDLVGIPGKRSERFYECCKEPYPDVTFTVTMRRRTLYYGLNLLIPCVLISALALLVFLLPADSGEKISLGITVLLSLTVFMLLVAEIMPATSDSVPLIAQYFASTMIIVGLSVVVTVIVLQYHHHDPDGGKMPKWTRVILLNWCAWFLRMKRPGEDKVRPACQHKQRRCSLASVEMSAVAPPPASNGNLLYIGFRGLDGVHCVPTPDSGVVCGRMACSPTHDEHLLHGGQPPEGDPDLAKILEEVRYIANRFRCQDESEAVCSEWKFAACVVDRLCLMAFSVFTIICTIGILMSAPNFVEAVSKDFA

[3] = target: Acetylcholine-binding protein (Lymnaea stagnalis) (UniProt P58154); assay: Displacement of [3H]-epibatidine from recombinant Lymnaea stagnalis Acetylcholine-binding protein assessed as inhibition of [3H]-epibatidine binding at 40 uM by radioligand saturation binding assay
Chain of Acetylcholine-binding protein (Lymnaea stagnalis) (P58154 whole entry): as the sequence (P58154 whole entry) above
In short: (§1)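 Saturation binding of [3H]-epibatidine to recombinantly expressed Ls-AChBP was run without peptide and with a fixed peptide concentration (20 μM or 40 μM, depending on the peptide). Data are means ± SEM of triplicates from three independent experiments.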

[4] = target: T1, Neuronal acetylcholine receptor subunit alpha-7; assay: Negative allosteric modulation activity at alpha7 nAChR in human SH-SY5Y cells assessed as inhibition of choline induced intracellular calcium by FLIPR assay; format: cell-based
[5] = target: Acetylcholine-binding protein (Lymnaea stagnalis) (UniProt P58154); assay: Displacement of [3H]-epibatidine from recombinant Lymnaea stagnalis Acetylcholine-binding protein assessed as inhibition of [3H]-epibatidine binding by radioligand saturation binding assay; settings: filed as negative allosteric modulator; in short: as §1
[6] = target: Acetylcholine-binding protein (Lymnaea stagnalis) (UniProt P58154); assay: Displacement of [3H]-epibatidine from recombinant Lymnaea stagnalis Acetylcholine-binding protein assessed as fold change in inhibition of [3H]-epibatidine binding by radioligand binding assay relative to CTD(21-50); settings: filed as negative allosteric modulator
In short: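 Competition binding: peptides displaced [3H]-epibatidine from recombinantly expressed Lymnaea stagnalis AChBP. IC50 came from concentration–response curves. The ratio is each peptide's IC50 divided by the IC50 of the CTD(21–50) reference. Data are means ± SEM of triplicates from three independent experiments.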

[7] = target: Acetylcholine-binding protein (Lymnaea stagnalis) (UniProt P58154); assay: Displacement of [3H]-epibatidine from recombinant Lymnaea stagnalis Acetylcholine-binding protein assessed as inhibition of [3H]-epibatidine binding at 20 uM by radioligand saturation binding assay; in short: as §1

Structure (SMILES)	IC50 [1]	fold change (FC) [2]	inhibition [3]	IC50 [4]	Activity [5]	fold change (FC) [6]	inhibition [7]
CCCC[C@@H]1N[C@@H](CO)C(=O)NCC(=O)N[C@H]2CSSC[C@@H]3NC(=O)[C@H](C(C)C)NC(=O)[C@H](Cc4ccc(O)cc4)NC(=O)[C@H](Cc4cnc[nH]4)NC(=O)[C@H](Cc4c[nH]c5ccccc45)NC(=O)[C@H](CCCNC(=N)N)NC(=O)[C@H](CCCNC(=N)N)NC(=O)CNC(=O)[C@H](Cc4cnc[nH]4)NC(=O)CNC(=O)[C@@H]4CSSC[C@H](NC(=O)[C@@H]5CCCN5C(=O)[C@H](CCCNC(=N)N)NC(=O)[C@H](CC(N)=O)NC(=O)CNC(=O)[C@H](CSSC[C@H](NC(=O)[C@@H]5CCCN5C(=O)CN)C(=O)N[C@@H](CO)C(=O)N4)NC(=O)[C@H]([C@@H](C)O)NC3=O)C(=O)N[C@@H](CSSC[C@@H](C(=O)O)NC(=O)[C@H](CCCNC(=N)N)NC(=O)[C@H]([C@@H](C)O)NC(=O)[C@H](CCCNC(=N)N)N[C@@H](CCCC)C(=O)NC2=O)C(=O)NC1=O	10 µM	8	29%	0.023 µM	Active	2	
CCCC[C@@H]1NC(=O)[C@H](CO)NC(=O)CNC(=O)[C@@H](NC(=O)[C@H](CCCC)NC(=O)[C@H](CCCNC(=N)N)NC(=O)[C@@H](N)[C@@H](C)O)CSSC[C@@H]2NC(=O)[C@H]([C@@H](C)O)NC(=O)[C@@H]3CSSC[C@@H](C(=O)N4CCC[C@H]4C(=O)NCC(=O)O)NC(=O)[C@H](CO)NC(=O)[C@H](CSSC[C@H](NC(=O)[C@H](CO)NC1=O)C(=O)N1CCC[C@H]1C(=O)N[C@@H](CCCNC(=N)N)C(=O)N[C@@H](CC(N)=O)C(=O)NCC(=O)N3)NC(=O)CNC(=O)[C@H](Cc1cnc[nH]1)NC(=O)CNC(=O)[C@H](CCCNC(=N)N)NC(=O)[C@H](CCCNC(=N)N)NC(=O)[C@H](Cc1c[nH]c3ccccc13)NC(=O)[C@H](Cc1cnc[nH]1)NC(=O)[C@H](Cc1ccc(O)cc1)NC(=O)[C@H](C(C)C)NC2=O (H-TR[Nle]CGS[Nle]SCPRNGCTCVYHWRRGHGCSCPG-OH; disulfide 4-16, 9-26, 14-28)	20 µM			0.176 µM	Active		20%
CC[C@H](C)[C@@H]1NC(=O)[C@H](CC(N)=O)NC(=O)[C@H]([C@@H](C)O)NC(=O)[C@H](CCCNC(=N)N)NC(=O)[C@H](CC(=O)O)NC(=O)[C@H](CO)NC(=O)[C@@H]2CCCN2C(=O)[C@H](Cc2c[nH]c3ccccc23)NC(=O)CNC(=O)[C@H](CCCNC(=N)N)NC(=O)[C@@H](N)CSSC[C@H](N)C(=O)N[C@@H]([C@@H](C)CC)C(=O)N[C@@H]([C@@H](C)CC)C(=O)N[C@@H](CC(N)=O)C(=O)N[C@@H]([C@@H](C)O)C(=O)N[C@@H](CCCNC(=N)N)C(=O)N[C@@H](CC(=O)O)C(=O)N[C@@H](CO)C(=O)N2CCC[C@H]2C(=O)N[C@@H](Cc2c[nH]c3ccccc23)C(=O)NCC(=O)N[C@@H](CCCNC(=N)N)C(=O)N[C@H](C(=O)O)CSSC[C@@H](C(=O)O)NC(=O)[C@H]([C@@H](C)CC)NC1=O (I: H-CIINTRDSPWGRC-OH / II: H-CRGWPSDRTNIIC-OH; disulfide I:1-II:1, I:13-II:13)				46 µM			
CC[C@H](C)[C@@H]1NC(=O)[C@H](CC(N)=O)NC(=O)[C@H]([C@@H](C)O)NC(=O)[C@H](CCCNC(=N)N)NC(=O)[C@H](CC(=O)O)NC(=O)[C@H](CO)NC(=O)[C@@H]2CCCN2C(=O)[C@H](Cc2c[nH]c3ccccc23)NC(=O)CNC(=O)[C@H](CCCNC(=N)N)NC(=O)[C@@H](N)CSSC[C@H](NC(=O)[C@H](CCC(=O)O)NC(=O)[C@H](CO)NC(=O)[C@H](CCC(=O)O)NC(=O)[C@H](CC(=O)O)NC(=O)[C@@H](N)CC(=O)O)C(=O)N[C@@H]([C@@H](C)CC)C(=O)N[C@@H]([C@@H](C)CC)C(=O)N[C@@H](CC(N)=O)C(=O)N[C@@H]([C@@H](C)O)C(=O)N[C@@H](CCCNC(=N)N)C(=O)N[C@@H](CC(=O)O)C(=O)N[C@@H](CO)C(=O)N2CCC[C@H]2C(=O)N[C@@H](Cc2c[nH]c3ccccc23)C(=O)NCC(=O)N[C@@H](CCCNC(=N)N)C(=O)N[C@H](C(=O)O)CSSC[C@@H](C(=O)N[C@@H](CCC(=O)O)C(=O)N[C@@H](CO)C(=O)N[C@@H](CCC(=O)O)C(=O)N[C@@H](CC(=O)O)C(=O)N[C@@H](CC(=O)O)C(=O)O)NC(=O)[C@H]([C@@H](C)CC)NC1=O (I: H-CRGWPSDRTNIICESEDD-OH / II: H-DDESECIINTRDSPWGRC-OH; disulfide I:1-II:6, I:13-II:18)				35 µM			
